Results taken from ChEMBL document CHEMBL1143838, “Candida albicans and Candida dubliniensis respond differently to echinocandin antifungal agents in vitro” (2007).
In brackets after ≈: the same amount, converted by molar mass. Activity calls are given as the source filed them. The calls are words filed in the database; no cut-off is given here. *1 amine or outer side, *2 acyl side, *3 side chain or, on linkers, in order; H or OH if unused. Where a SMILES comes first, the peptide text is derived from it. Bridges are numbered along the chain shown (N, C = ends). [ ]: non-standard residue; d: D form. The star is where a group is joined. hTyr(3S-OH,4S-OH,3'-OSO3H) = N[C@H](C(=O)O)[C@H](O)[C@@H](O)c1ccc(O)c(OS(=O)(=O)O)c1; pTerphenylCO(4''-OnC5H11) = CCCCCOc1ccc(-c2ccc(-c3ccc(C(=O)*)cc3)cc2)cc1; Orn(4R-OH,5R-OH) = O=C([C@H](C[C@@H](O)[C@@H](O)N[*:3])N[*:1])[*:2]; hTyr(3S-OH,4S-OH) = N[C@H](C(=O)O)[C@H](O)[C@@H](O)c1ccc(O)cc1; Pro(3S-OH,4S-Me) = C[C@H]1CN[C@H](C(=O)O)[C@H]1O; X1 = CCCCCOc1ccc(-c2cc(-c3ccc(C(=O)*)cc3)no2)cc1; Gln(3R-OH) = NC(=O)C[C@@H](O)[C@H](N)C(=O)O; Hyp = O=C(O)[C@@H]1C[C@@H](O)CN1

Legend:
Candida albicans [1] = assay: Antifungal activity against Candida albicans NR2 after 24 hrs by EUCAST test; format: functional
How it was run: (§1)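 EUCAST broth microdilution with aqueous doubling dilutions of drug. Inoculum grown overnight at 30°C in NGY, then added to MOPS-buffered RPMI 1640 with 2% glucose at an initial 10^5 yeasts/ml. Incubated 35°C for 24 h. MICs taken from triplicate spectrophotometric dose-response data as 50% and 80% growth-reduction endpoints.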

Candida albicans [2] = assay: Antifungal activity against Candida albicans SC5314 after 24 hrs by CLSI M27-A test; format: functional; settings: SC5314, 24 h
How it was run: (§2)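 CLSI M27-A broth microdilution with aqueous doubling dilutions of drug. Inoculum grown overnight at 30°C in NGY medium, then added to MOPS-buffered RPMI 1640 at an initial 10^3 yeasts/ml. Incubated 35°C for 24 h. MIC read visually as the lowest concentration giving a marked decrease in visible growth; paradoxical or trailing growth noted.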

Candida dubliniensis [3] = assay: Antifungal activity against Candida dubliniensis ANSA 23a after 24 hrs by CLSI M27-A test; format: functional, organism-based
How it was run: (§3)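 Broth microdilution with echinocandins as aqueous doubling dilutions. Yeasts were grown overnight at 30°C in NGY and seeded at 10^3 yeasts/ml initial concentration in MOPS-buffered RPMI 1640, then incubated at 35°C for 24 h. The MIC was read visually as the lowest concentration giving a marked decrease in visible growth; paradoxical or trailing growth was noted.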

Candida albicans [4] = assay: Antifungal activity against Candida albicans JIMS146204 after 24 hrs by EUCAST test; format: functional; how it was run: as §1
Candida dubliniensis [5] = assay: Antifungal activity against Candida dubliniensis Leic875 after 24 hrs by CLSI M27-A test; format: functional; how it was run: as §3
Candida albicans [6] = assay: Antifungal activity against Candida albicans HK04M102095 after 24 hrs by CLSI M27-A test; format: functional; how it was run: as §2
Candida dubliniensis [7] = assay: Antifungal activity against Candida dubliniensis 90/033 after 24 hrs by CLSI M27-A test; format: functional; how it was run: as §2
Candida albicans [8] = assay: Antifungal activity against Candida albicans SCS68858 after 24 hrs by EUCAST test; format: functional; how it was run: as §1
Candida dubliniensis [9] = assay: Antifungal activity against Candida dubliniensis 81/060 after 24 hrs by CLSI M27-A test; format: functional, organism-based; how it was run: as §2
Candida albicans [10] = assay: Antifungal activity against Candida albicans SCS67023C after 24 hrs by CLSI M27-A test; format: functional; how it was run: as §2
Candida dubliniensis [11] = assay: Antifungal activity against Candida dubliniensis FS after 24 hrs by CLSI M27-A test; format: functional; how it was run: as §3
Candida albicans [12] = assay: Antifungal activity against Candida albicans NCPF6525 after 24 hrs by EUCAST test; format: functional; how it was run: as §1
Candida dubliniensis [13] = assay: Antifungal activity against Candida dubliniensis SCS65875C after 24 hrs by EUCAST test; format: functional
How it was run: (§4)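 Yeasts were grown overnight at 30°C in NGY, then inoculated at 10^5 yeasts/ml initial concentration into MOPS-buffered RPMI 1640 with 2% glucose containing aqueous doubling dilutions of drug. Plates were held at 35°C for 24 h. MICs came from triplicate spectrophotometric dose-response data at 50% and 80% growth-reduction endpoints. Trailing meant a >100-fold gap between these endpoints; paradoxical meant regrowth ≥5% above the curve minimum.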

Candida albicans [14] = assay: Antifungal activity against Candida albicans JIMS146204 after 24 hrs by CLSI M27-A test; format: functional; how it was run: as §2
Candida albicans [15] = assay: Antifungal activity against Candida albicans T25 after 24 hrs by CLSI M27-A test; format: functional; how it was run: as §2
Candida dubliniensis [16] = assay: Antifungal activity against Candida dubliniensis J930936 after 24 hrs by EUCAST test; format: functional; how it was run: as §4
Candida albicans [17] = assay: Antifungal activity against Candida albicans CAI4RI after 24 hrs by EUCAST test; format: functional; how it was run: as §1
Candida albicans [18] = assay: Antifungal activity against Candida albicans JIMS101103 after 24 hrs by CLSI M27-A test; format: functional, organism-based; how it was run: as §2
Candida albicans [19] = assay: Antifungal activity against Candida albicans NR4 after 24 hrs by EUCAST test; format: functional; how it was run: as §1
Candida albicans [20] = assay: Antifungal activity against Candida albicans SCS68858 after 24 hrs by CLSI M27-A test; format: functional; how it was run: as §2
Candida dubliniensis [21] = assay: Antifungal activity against Candida dubliniensis IK after 24 hrs by CLSI M27-A test; format: functional; how it was run: as §3
Candida albicans [22] = assay: Antifungal activity against Candida albicans Y109 after 24 hrs by EUCAST test; format: functional; how it was run: as §1
Candida albicans [23] = assay: Antifungal activity against Candida albicans T26 after 24 hrs by EUCAST test; format: functional; how it was run: as §1
Candida dubliniensis [24] = assay: Antifungal activity against Candida dubliniensis 910Aa after 24 hrs by CLSI M27-A test; format: functional; how it was run: as §2
Candida dubliniensis [25] = assay: Antifungal activity against Candida dubliniensis SCS17154969-2 after 24 hrs by CLSI M27-A test; format: functional; how it was run: as §3
Candida albicans [26] = assay: Antifungal activity against Candida albicans CAI4RI after 24 hrs by CLSI M27-A test; format: functional; how it was run: as §2
Candida dubliniensis [27] = assay: Antifungal activity against Candida dubliniensis 910Aa after 24 hrs by EUCAST test; format: functional; how it was run: as §1
Candida dubliniensis [28] = assay: Antifungal activity against Candida dubliniensis SCSBB417709 after 24 hrs by CLSI M27-A test; format: functional; how it was run: as §3
Candida albicans [29] = assay: Antifungal activity against Candida albicans AM2003/0083 after 24 hrs by EUCAST test; format: functional; how it was run: as §1
Candida dubliniensis [30] = assay: Antifungal activity against Candida dubliniensis J931021 after 24 hrs by CLSI M27-A test; format: functional; how it was run: as §3
Candida albicans [31] = assay: Antifungal activity against Candida albicans NR3 after 24 hrs by EUCAST test; format: functional; how it was run: as §1
Pichia kudriavzevii [32] = assay: Antifungal activity against Candida krusei ATCC 6258 after 24 hrs by EUCAST test; format: functional; settings: ATCC 6258, 24 h; how it was run: as §4
Pichia kudriavzevii [33] = assay: Antifungal activity against Candida krusei ATCC 6258 after 24 hrs by CLSI M27-A test; format: functional; settings: ATCC 6258, 24 h
How it was run: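 Broth microdilution per CLSI M27-A. Drugs were prepared as aqueous doubling dilutions. Inoculum was grown overnight at 30°C in neopeptone-yeast extract-glucose medium, then added to MOPS-buffered RPMI 1640 at an initial 10^3 yeasts/ml. Plates were incubated at 35°C for 24 h. MIC was read visually as the lowest concentration giving a marked decrease in visible growth.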

Candida dubliniensis [34] = assay: Antifungal activity against Candida dubliniensis SCSBB417709 after 24 hrs by EUCAST test; format: functional; how it was run: as §4
Candida dubliniensis [35] = assay: Antifungal activity against Candida dubliniensis ST after 24 hrs by CLSI M27-A test; format: functional; how it was run: as §3
Candida dubliniensis [36] = assay: Antifungal activity against Candida dubliniensis ANSA 23a after 24 hrs by EUCAST test; format: functional; how it was run: as §4

| Structure (SMILES) | MIC50 (Candida albicans [1]) | MIC50 (Candida albicans [2]) | MIC50 (Candida albicans [4]) | MIC50 (Candida dubliniensis [5]) | MIC50 (Candida albicans [6]) | MIC50 (Candida dubliniensis [7]) | MIC50 (Candida albicans [8]) | MIC50 (Candida albicans [10]) | MIC50 (Candida dubliniensis [11]) | MIC50 (Candida albicans [12]) | MIC50 (Candida dubliniensis [13]) | MIC50 (Candida albicans [14]) | MIC50 (Candida albicans [15]) | MIC50 (Candida dubliniensis [16]) | MIC50 (Candida albicans [17]) | MIC50 (Candida albicans [19]) | MIC50 (Candida albicans [20]) | MIC50 (Candida dubliniensis [21]) | MIC50 (Candida albicans [22]) | MIC50 (Candida albicans [23]) | also measured |
| --- | --- | --- | --- | --- | --- | --- | --- | --- | --- | --- | --- | --- | --- | --- | --- | --- | --- | --- | --- | --- | --- |
| CCCCCOc1ccc(-c2ccc(-c3ccc(C(=O)N[C@H]4C[C@@H](O)[C@@H](O)NC(=O)[C@@H]5[C@@H](O)[C@@H](C)CN5C(=O)[C@H]([C@@H](C)O)NC(=O)[C@H]([C@H](O)[C@@H](O)c5ccc(O)cc5)NC(=O)[C@@H]5C[C@@H](O)CN5C(=O)[C@H]([C@@H](C)O)NC4=O)cc3)cc2)cc1 [ANIDULAFUNGIN] ({pTerphenylCO(4''-OnC5H11)}-[Orn(4R-OH,5R-OH)]T[Hyp][hTyr(3S-OH,4S-OH)]T[Pro(3S-OH,4S-Me)]; lactam 1-C) | 0.25 mg/L (≈ 0.219 µM) | ≤ 0.032 mg/L | ≤ 0.032 mg/L | ≤ 0.032 mg/L | ≤ 0.032 mg/L | ≤ 0.032 mg/L | ≤ 0.032 mg/L | ≤ 0.032 mg/L | ≤ 0.032 mg/L | 0.25 mg/L (≈ 0.219 µM) | ≤ 0.032 mg/L | ≤ 0.032 mg/L | 1 mg/L (≈ 0.877 µM) | ≤ 0.032 mg/L | 0.25 mg/L (≈ 0.219 µM) | 0.13 mg/L (≈ 0.114 µM) | ≤ 0.032 mg/L | ≤ 0.032 mg/L | 0.13 mg/L (≈ 0.114 µM) | 0.5 mg/L (≈ 0.438 µM) | Activity (Candida dubliniensis [3]): Active; Activity (Candida dubliniensis [9]): Active; Activity (Candida albicans [18]): Active; MIC50 (Candida dubliniensis [24]): ≤ 0.032 mg/L; MIC50 (Candida dubliniensis [25]): ≤ 0.032 mg/L; MIC50 (Candida albicans [26]): 0.5 mg/L (≈ 0.438 µM); MIC50 (Candida dubliniensis [27]): ≤ 0.032 mg/L; MIC50 (Candida dubliniensis [28]): ≤ 0.032 mg/L; MIC50 (Candida albicans [29]): ≤ 0.032 mg/L; MIC50 (Candida dubliniensis [30]): ≤ 0.032 mg/L; MIC50 (Candida albicans [31]): 1 mg/L (≈ 0.877 µM); MIC50 (Pichia kudriavzevii [32]): 0.063 mg/L (≈ 0.0553 µM); MIC50 (Pichia kudriavzevii [33]): 0.13 mg/L (≈ 0.114 µM); MIC50 (Candida dubliniensis [34]): ≤ 0.032 mg/L; MIC50 (Candida dubliniensis [35]): ≤ 0.032 mg/L; MIC50 (Candida dubliniensis [36]): ≤ 0.032 mg/L |
| CCCCCOc1ccc(-c2cc(-c3ccc(C(=O)N[C@H]4C[C@@H](O)[C@@H](O)NC(=O)[C@@H]5[C@@H](O)[C@@H](C)CN5C(=O)[C@H]([C@H](O)CC(N)=O)NC(=O)[C@H]([C@H](O)[C@@H](O)c5ccc(O)c(OS(=O)(=O)O)c5)NC(=O)[C@@H]5C[C@@H](O)CN5C(=O)[C@H]([C@@H](C)O)NC4=O)cc3)no2)cc1 [MICAFUNGIN] (X1-[Orn(4R-OH,5R-OH)]T[Hyp][hTyr(3S-OH,4S-OH,3'-OSO3H)][Gln(3R-OH)][Pro(3S-OH,4S-Me)]; lactam 1-C) | 0.5 mg/L (≈ 0.394 µM) | ≤ 0.032 mg/L | ≤ 0.032 mg/L | ≤ 0.032 mg/L | ≤ 0.032 mg/L | ≤ 0.032 mg/L | ≤ 0.032 mg/L | ≤ 0.032 mg/L | ≤ 0.032 mg/L | ≤ 0.032 mg/L | ≤ 0.032 mg/L | ≤ 0.032 mg/L | 1 mg/L (≈ 0.787 µM) | ≤ 0.032 mg/L | 0.5 mg/L (≈ 0.394 µM) | 0.5 mg/L (≈ 0.394 µM) | ≤ 0.032 mg/L | ≤ 0.032 mg/L | 0.25 mg/L (≈ 0.197 µM) | 1 mg/L (≈ 0.787 µM) | MIC50 (Candida dubliniensis [24]): ≤ 0.032 mg/L; MIC50 (Candida dubliniensis [25]): ≤ 0.032 mg/L; MIC50 (Candida albicans [26]): 0.25 mg/L (≈ 0.197 µM); MIC50 (Candida dubliniensis [27]): ≤ 0.032 mg/L; MIC50 (Candida dubliniensis [28]): ≤ 0.032 mg/L; MIC50 (Candida albicans [29]): ≤ 0.032 mg/L; MIC50 (Candida dubliniensis [30]): ≤ 0.032 mg/L; MIC50 (Candida albicans [31]): 2 mg/L (≈ 1.57 µM); MIC50 (Pichia kudriavzevii [32]): 0.13 mg/L (≈ 0.102 µM); MIC50 (Pichia kudriavzevii [33]): 0.13 mg/L (≈ 0.102 µM); MIC50 (Candida dubliniensis [34]): ≤ 0.032 mg/L; MIC50 (Candida dubliniensis [35]): ≤ 0.032 mg/L; MIC50 (Candida dubliniensis [36]): ≤ 0.032 mg/L |
